Measured values: ChEMBL document CHEMBL5120910, “Small-Molecule Gankyrin Inhibition as a Therapeutic Strategy for Breast and Lung Cancer” (J Med Chem, 2022)
Active and inactive are the calls of the source. The calls are words filed in the database; no cut-off is given here.

Key:
A549 [1] = test: Inhibition of colony formation in human A549 cells at 0.3 uM incubated for 48 hrs followed by replacement of fresh media every alternative day measured after 7 days by crystal violet staining based clonogenic assay relative to control; values are per cent of control; conditions: A549, 48 h
[2] = biological target: T1, 26S proteasome non-ATPase regulatory subunit 10 (Homo sapiens) (UniProt O75832); test: Binding affinity to gankyrin in human A549 cells assessed as decrease in thermal stability at 0.3 uM incubated for 48 hrs followed by heat treatment at 50 to 65 degreeC by CETSA; type: cell-based
T1 sequence (whole entry): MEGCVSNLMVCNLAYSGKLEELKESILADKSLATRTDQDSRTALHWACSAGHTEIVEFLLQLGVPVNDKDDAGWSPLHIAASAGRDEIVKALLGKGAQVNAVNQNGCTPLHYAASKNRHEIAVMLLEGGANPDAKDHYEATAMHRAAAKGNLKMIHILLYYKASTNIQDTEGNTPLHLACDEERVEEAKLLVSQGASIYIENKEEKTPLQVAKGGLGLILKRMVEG
How it was run: (§1)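 CETSA: cells treated with compound for 48 h, then heated across a temperature range. Soluble gankyrin was detected by western blot and melt curves were constructed. Mean ± SD, n = 3.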

A549 [3] = test: Inhibition of gankyrin-proteasome protein-protein interaction in human A549 cells assessed as increase in phosphorylated p53 level at serine 15 residue at 0.12 to 1 uM measured after 48 hrs by Western blotting analysis; type: cell-based; conditions: dose 0.12-1 µM
How it was run: (§2)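 Cells in 10 cm dishes treated with varying concentrations (0.5% DMSO final) or DMSO only for 48 h. Lysed in RIPA with protease/phosphatase inhibitors on ice for 60 min. 15 μg protein resolved under reducing conditions, transferred to PVDF, and probed for p53, phospho-p53 S6/S15, Rb, gankyrin and cyclophilin. Detection by HRP-secondary ECL.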

A549 [4] = test: Antitumor activity against human A549 cells tumor spheroids assessed as increase in dead cells by measuring red fluorescence intensity measured at 15 days by EthD-III staining based fluorescence microscopic analysis; type: functional, cell-based; conditions: dose 0.15-5 µM, time 15.0 day, DDE = dose-dependent effect
How it was run: (§3)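 Live/dead staining of 3D spheroids at day 15 after single-dose treatment: media replaced by kit reagent with calcein AM (live, green) and EthD-III (dead, red), 30 min in dark at room temperature, imaged at 4X by fluorescence microscopy. Mean ± SD, n = 4; unpaired Student's t-test.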

A549 [5] = test: Inhibition of gankyrin-proteasome protein-protein interaction in human A549 cells assessed as increase in phosphorylated p53 level at serine 6 residue at 0.60 to 5 uM measured after 48 hrs by Western blotting analysis; type: cell-based; conditions: dose 0.6-5 µM
How it was run: as §2

A549 [6] = test: Induction of cell cycle arrest in human A549 cells assessed as increase in cell accumulation at G0/G1 phase at 0.3 uM measured after 72 hrs by propidium iodide staining based flow cytometry analysis; type: functional
How it was run: (§4)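 Cells in 10 cm dishes treated for 72 h (0.1% DMSO final; DMSO-only control). Harvested in cold PBS, fixed in 70% ethanol at −20 °C overnight, stained with PI for 40 min at 37 °C, then analysed by flow/imaging cytometry for G0/G1, S and G2/M fractions. Mean ± SD, n = 3.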

[7] = biological target: T1, 26S proteasome non-ATPase regulatory subunit 10 (Homo sapiens); test: Binding affinity to gankyrin (unknown origin) expressed in Escherichia coli BL21 (DE3) expression system assessed as decrease in thermal denaturation at 1.5 uM measured at 5 to 90 degreeC by circular dichroism spectropolarimeter analysis
How it was run: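 Recombinant His-tagged gankyrin expressed in E. coli BL21(DE3) Codon+RIL (IPTG 1 mM, 25 °C, ~5 h) and purified by Ni2+-IMAC. Thermal denaturation followed by CD at 217 nm over 5–90 °C with compound at 1.5 μM.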

A549 [8] = test: Antitumor activity in human A549 cells cultured as 3D spheroids assessed as fold decrease in spheroid volume at 0.30 uM measured up to 15 days by inverted microscopic analysis; type: functional; conditions: dose 0.3 µM; time <= 15 day
How it was run: (§5)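 Spheroids formed from 2000 cells/well in ultra-low attachment U-bottom wells over 3 days, then given a single dose on day 3. Half the media was replenished every 3 days. Transmitted-light images were taken through day 15, and spheroid volume was computed from images and expressed as fold-difference. Mean ± SD, n = 8; unpaired t-test.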

A549 [9] = test: Antitumor activity against human A549 cells tumor spheroids assessed as decrease in live cells by measuring green fluorescence intensity measured at 15 days by calcein AM staining based fluorescence microscopic analysis; type: functional, cell-based; conditions: dose 0.15-5 µM, time 15.0 day, DDE = dose-dependent effect
How it was run: as §3

A549 [10] = test: Inhibition of gankyrin-proteasome protein-protein interaction in human A549 cells assessed as increase in phosphorylated p53 level at serine 6 residue at 0.04 to 0.33 uM measured after 48 hrs by Western blotting analysis; type: cell-based; conditions: dose 0.04-0.33 µM
How it was run: as §2

A549 [11] = test: Antiproliferative activity against human A549 cells assessed as cell growth inhibition measured after 72 hrs by MTT assay; type: functional, cell-based; conditions: A549, 72 h
How it was run: (§6)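 Cells seeded at 2.5 × 10^4 cells/well, allowed 24 h before dosing, then exposed to increasing concentrations (0.5% DMSO final) for 72 h at 37 °C, 5% CO2. MTT added at 1 mg/mL final in complete media for 2 h, formazan dissolved in DMSO, absorbance read at 570 nm. 6–8 repeats per treatment; IC50 from concentration–response fit.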

[12] = Metabolic stability in human liver microsomes assessed as compound remaining preincubated for 10 mins followed by NADPH addition measured after 60 mins by HPLC analysis; type: ADME, Microsome; conditions: read-out: Stability
A549 [13] = test: Induction of cell cycle arrest in human A549 cells assessed as decrease in cell accumulation at G2/M phase at 0.3 uM measured after 72 hrs by propidium iodide staining based flow cytometry analysis; type: functional
How it was run: as §4

[14] = biological target: T1, 26S proteasome non-ATPase regulatory subunit 10 (Homo sapiens); test: Binding affinity to gankyrin (unknown origin) assessed as change in melting temperature at 300 uM by SYPRO orange staining based thermal shift assay
A549 [15] = test: Induction of cell cycle arrest in human A549 cells assessed as decrease in cell accumulation at S phase at 0.3 uM measured after 72 hrs by propidium iodide staining based flow cytometry analysis; type: functional
How it was run: as §4

[16] = Cytotoxicity against HEK293 cells assessed as cell growth inhibition measured after 72 hrs by MTT assay; type: toxicity, cell-based; conditions: human
How it was run: as §6

A549 [17] = test: Antitumor activity in human A549 cells cultured as 3D spheroids assessed as fold decrease in spheroid volume at 0.15 uM measured up to 15 days by inverted microscopic analysis; type: functional; conditions: time <= 15 day
How it was run: as §5

A549 [18] = test: Inhibition of gankyrin-proteasome protein-protein interaction in human A549 cells assessed as increase in phosphorylated p53 level at serine 15 residue at 0.04 to 0.33 uM measured after 48 hrs by Western blotting analysis; type: cell-based; conditions: dose 0.04-0.33 µM
How it was run: as §2

MDA-MB-231 [19] = test: Antiproliferative activity against human MDA-MB-231 cells assessed as cell growth inhibition measured after 72 hrs by MTT assay; type: functional, cell-based; conditions: MDA-MB-231, 72 h
How it was run: as §6

A549 [20] = test: Inhibition of gankyrin-proteasome protein-protein interaction in human A549 cells assessed as increase in phosphorylated p53 level at serine 6 residue at 0.12 to 1 uM measured after 48 hrs by Western blotting analysis; type: cell-based; conditions: dose 0.12-1 µM
How it was run: as §2

MDA-MB-231 [21] = test: Antitumor activity in human MDA-MB-231 cells cultured as 3D spheroids assessed as fold decrease in spheroid volume at 2 uM measured up to 15 days by inverted microscopic analysis; type: functional; conditions: time <= 15 day
How it was run: as §5

HuH-6 [22] = test: Inhibition of gankyrin-proteasome protein-protein interaction in human HuH-6 cells assessed as increase in p53 level at 0.12 to 1 uM measured after 48 hrs by Western blotting analysis; type: cell-based; conditions: dose 0.12-1 µM
How it was run: as §2

MDA-MB-231 [23] = test: Antitumor activity against human MDA-MB-231 cells tumor spheroids assessed as increase in dead cells by measuring red fluorescence intensity at 1 to 2 uM measured at 15 days by EthD-III staining based fluorescence microscopic analysis; type: functional, cell-based; conditions: dose 1-2 µM, time 15.0 day
How it was run: as §3

MDA-MB-231 [24] = test: Induction of cell cycle arrest in human MDA-MB-231 cells assessed as increase in cell accumulation at G0/G1 phase at 2 uM measured after 72 hrs by propidium iodide staining based flow cytometry analysis; type: functional
How it was run: as §4

MDA-MB-231 [25] = test: Inhibition of colony formation in human MDA-MB-231 cells at 2 uM incubated for 48 hrs followed by replacement of fresh media every alternative day measured after 7 days by crystal violet staining based clonogenic assay relative to control; values are per cent of control; conditions: MDA-MB-231, 216 h
HuH-6 [26] = test: Inhibition of gankyrin-proteasome protein-protein interaction in human HuH-6 cells assessed as increase in Rb level at 0.12 to 1 uM measured after 48 hrs by Western blotting analysis; type: cell-based; conditions: dose 0.12-1 µM
How it was run: as §2

MDA-MB-231 [27] = test: Induction of cell cycle arrest in human MDA-MB-231 cells at 2 uM measured after 72 hrs by propidium iodide staining based flow cytometry analysis
MDA-MB-231 [28] = test: Inhibition of gankyrin-proteasome protein-protein interaction in human MDA-MB-231 cells assessed as increase in Rb level at 0.25 to 2 uM measured after 48 hrs by Western blotting analysis; type: cell-based; conditions: dose 0.25-2 µM
How it was run: as §2

MDA-MB-231 [29] = test: Antitumor activity in human MDA-MB-231 cells cultured as 3D spheroids assessed as fold decrease in spheroid volume at 1 uM measured up to 15 days by inverted microscopic analysis; type: functional; conditions: time <= 15 day
How it was run: as §5

[30] = Antiproliferative activity against human HuH-6 cells assessed as cell growth inhibition measured after 72 hrs by MTT assay; type: functional, cell-based; conditions: HuH-6, 72 h
How it was run: as §6

MDA-MB-231 [31] = test: Antitumor activity against human MDA-MB-231 cells tumor spheroids assessed as decrease in live cells by measuring green fluorescence intensity at 1 to 2 uM measured at 15 days by calcein AM staining based fluorescence microscopic analysis; type: functional, cell-based; conditions: dose 1-2 µM, time 15.0 day
How it was run: as §3

[32] = biological target: T1, 26S proteasome non-ATPase regulatory subunit 10 (Homo sapiens); test: Binding affinity to gankyrin in human MDA-MB-231 cells assessed as decrease in thermal stability at 2 uM incubated for 48 hrs followed by heat treatment at 50 to 65 degreeC by CETSA; type: cell-based
How it was run: as §1

A549 [33] = test: Antitumor activity in human A549 cells cultured as 3D spheroids assessed as fold decrease in spheroid volume at 5 uM measured up to 15 days by inverted microscopic analysis; type: functional; conditions: time <= 15 day
How it was run: as §5

[34] = biological target: T1, 26S proteasome non-ATPase regulatory subunit 10 (Homo sapiens); test: Binding affinity to gankyrin (unknown origin) expressed in Escherichia coli BL21 (DE3) expression system assessed as formation of white precipitation of the compound at 1.5 uM
A549 [35] = test: Antitumor activity in human A549 cells cultured as 3D spheroids assessed as fold decrease in spheroid volume at 2.5 uM measured up to 15 days by inverted microscopic analysis; type: functional; conditions: time <= 15 day
How it was run: as §5

## COC(=O)c1ccc(-c2cn(CCCC(=O)Nc3ccc(-c4ccccc4)cc3)nn2)cc1
A549 [1]
  growth, % of control at 0.3 µM: 44.6%
[2]
  Activity: Active
A549 [3]
  Activity: Active
A549 [4]
  Activity: Dde
A549 [5]
  Activity: Active
A549 [6]
  Activity: Active
[7]
  Activity: Active
A549 [8]
  fold change (FC): 2.4
A549 [9]
  Activity: Dde
A549 [10]
  Activity: Active
A549 [11]
  IC50: 0.33 µM
[12]
  remaining at 1 h: 87%
A549 [13]
  Activity: Active
[14]
  Activity: Active
A549 [15]
  Activity: Active
[16]
  IC50 at 72 h: > 100 µM
A549 [17]
  fold change (FC): 3.6
A549 [18]
  Activity: Active
MDA-MB-231 [19]
  IC50: > 100 µM
A549 [20]
  Activity: Active

## O=C(CCCn1cc(-c2ccc(C(F)(F)F)cc2)nn1)Nc1ccc(-c2ccccc2)cc1
MDA-MB-231 [21]
  fold change (FC): 3.2
HuH-6 [22]
  Activity: Active
MDA-MB-231 [23]
  Activity: Active
MDA-MB-231 [24]
  Activity: Active
MDA-MB-231 [25]
  growth, % of control at 2 µM: 46.3%
HuH-6 [26]
  Activity: Active
MDA-MB-231 [27]
  Activity: Active
[7]
  Activity: Active
MDA-MB-231 [28]
  Activity: Active
A549 [11]
  IC50: 19.1 µM
[12]
  remaining at 1 h: 60%
MDA-MB-231 [29]
  fold change (FC): 2.3
[14]
  Activity: Active
[16]
  IC50 at 72 h: > 100 µM
[30]
  IC50: 1.1 µM
MDA-MB-231 [31]
  Activity: Active
MDA-MB-231 [19]
  IC50: 2 µM
[32]
  Activity: Active

## Cc1ccc(NC(=S)CCCn2cc(-c3ccc(C(F)(F)F)cc3)nn2)cc1
A549 [33]
  fold change (FC): 3.5
[34]
  Activity: Active
A549 [35]
  fold change (FC): 3.3
A549 [3]
  Activity: Active
A549 [4]
  Activity: Dde
A549 [5]
  Activity: Active
[7]
  Activity: Active
A549 [9]
  Activity: Dde
A549 [10]
  Activity: Active
A549 [11]
  IC50: 5.5 µM
[12]
  remaining at 1 h: 73%
[14]
  Activity: Active
[16]
  IC50 at 72 h: > 100 µM
A549 [18]
  Activity: Active
MDA-MB-231 [19]
  IC50: 83.2 µM
A549 [20]
  Activity: Active
